In brackets after ≈: the same amount, converted by molar mass. Activity calls are given as the source filed them. The calls are words filed in the database; no cut-off is given here.
Assays:
[1] = tested on: HeLa; assay: Cytotoxicity against human HeLa cells; format: functional, cell-based
[2] = tested on: TF-1; assay: Cytotoxicity against human TF1 cells; format: functional, cell-based
[3] = tested on: Candida albicans; assay: Antimicrobial activity against Candida albicans at 5 and 10 ug after 24 hrs by agar diffusion method; format: functional, organism-based
Method in brief: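 Disks (5 mm) carrying 5 or 10 µg of compound in MeOH were placed on YPD agar plates inoculated with C. albicans. Inhibition zones were read after 24 h at 27 °C. Solvent-only disks served as controls.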

[4] = tested on: Artemia salina; assay: Toxicity against Artemia salina; format: organism-based
[5] = tested on: Staphylococcus aureus; assay: Antimicrobial activity against Staphylococcus aureus ATCC 25923 at 5 and 10 ug after 24 hrs by agar diffusion method; format: functional, organism-based
Method in brief: (§1)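 Paper disks (5 mm) loaded with 5 or 10 µg of compound in MeOH, set on LB agar plates seeded with the test bacterium. Incubated 24 h at 37 °C, then inhibition zone diameters recorded. Disks carrying solvent only served as controls.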

[6] = tested on: Bacillus subtilis; assay: Antimicrobial activity against Bacillus subtilis 168 at 5 and 10 ug after 24 hrs by agar diffusion method; format: functional, organism-based; method in brief: as §1

| SMILES | Activity [1] | Activity [2] | Activity [3] | IC50 [4] [µg/mL] | Activity [5] | Activity [6] |
| --- | --- | --- | --- | --- | --- | --- |
| CC(C)CCCCCCCCCCC/C(O)=C1\C(=O)CN(C)C1=O | inactive | inactive | – | – | – | – |
| CC(C)CCCCCCCCC/C(O)=C1\C(=O)C(C)N(C)C1=O (configuration not stated) | inactive | inactive | – | – | – | – |
| CCCCCCCCCCC/C(O)=C1\C(=O)C(C)N(C)C1=O (configuration not stated) | inactive | inactive | – | – | – | – |
| CC(C)CCCCCCCCCCCC/C(O)=C1\C(=O)CN(C)C1=O | inactive | inactive | – | – | – | – |
| CCCCCCCC(C)CCC/C(O)=C1\C(=O)C(C)N(C)C1=O (configuration not stated) [MELOPHLIN C] | inactive | inactive | Active | 36.6 (≈ 113 µM) | Active | Active |
| CCC(C)CCCCCCCCCC/C(O)=C1\C(=O)CN(C)C1=O (configuration not stated) [MELOPHLIN I] | inactive | inactive | – | 52.6 (≈ 156 µM) | – | – |
| CCCCCCCCCCCCC/C(O)=C1\C(=O)CN(C)C1=O [MELOPHLIN G] | inactive | inactive | – | 48.8 (≈ 151 µM) | – | – |
| CCC(C)CCCCCCCC/C(O)=C1\C(=O)C(C)N(C)C1=O (configuration not stated) | inactive | inactive | – | – | – | – |
